In the library only some 1.8% were active in any assay of this set; here they are far more common.
M5 antag: human M5 muscarinic receptor antagonists, primary screen, CHO cells, Fluo-8 calcium fluorescence. Muscarinic acetylcholine receptor M5 (Homo sapiens), P08912. 0.59% of 360,000 active. inhibition, % at 3 µM. CHO-hM5 cells, ACh EC80. AID 624040, 2012;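 active = inhibition above a per-plate cutoff, the mean of that plate's test compounds plus 3 SD, cut at about 27% in these data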;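 also: 0% = acetylcholine EC80 with DMSO and 100% = DMSO without agonist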
CHRM4 agonist: human M4 muscarinic receptor agonists, primary screen, CHO-K1 cells, Fluo-8 calcium fluorescence. Muscarinic acetylcholine receptor M4 (Homo sapiens), P08173. CHO-K1 hM4/Gqi5; vehicle 0%, full acetylcholine response 100%. activation, % at 3 µM. 0.14% of 360,000 active;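 active = activation above the run mean over all test wells plus 3 SD, cut at about 32% in these data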;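 also: peak over basal fluorescence ratio per well then scaled between controls; 0% = DMSO wells and 100% = acetylcholine at EC100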
Target sequence (P08173 whole entry, looked up): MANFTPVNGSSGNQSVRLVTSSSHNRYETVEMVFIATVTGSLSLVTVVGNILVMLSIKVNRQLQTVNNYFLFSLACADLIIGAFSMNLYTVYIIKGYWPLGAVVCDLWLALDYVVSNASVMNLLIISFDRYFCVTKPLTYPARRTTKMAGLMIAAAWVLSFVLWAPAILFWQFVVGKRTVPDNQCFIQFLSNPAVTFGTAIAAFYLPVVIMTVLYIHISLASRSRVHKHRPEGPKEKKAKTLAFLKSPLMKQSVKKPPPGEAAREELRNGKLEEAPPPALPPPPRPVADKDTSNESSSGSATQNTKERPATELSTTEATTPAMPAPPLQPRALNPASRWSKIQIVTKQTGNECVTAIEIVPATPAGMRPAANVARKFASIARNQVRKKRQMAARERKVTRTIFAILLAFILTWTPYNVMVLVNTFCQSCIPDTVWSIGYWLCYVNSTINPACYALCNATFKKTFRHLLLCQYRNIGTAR
CHRM4 antagonist: human M4 muscarinic receptor antagonists, primary screen, CHO cells, Fluo-8 calcium fluorescence. Muscarinic acetylcholine receptor M4 (Homo sapiens), P08173. CHO-hM4 cells, ACh EC80. inhibition, % at 3 µM. 0.73% of 360,000 active;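 active = inhibition above its plate's cutoff, the mean inhibition of sample wells plus 3 SD, cut at about 27% in these data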;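 also: 0% = acetylcholine EC80 with DMSO and 100% = DMSO without agonist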
CHRM5 agonist: human M5 muscarinic receptor agonists, primary screen, CHO-K1 cells, Fluo-8 calcium fluorescence; Muscarinic acetylcholine receptor M5 (Homo sapiens), P08912; CHO-K1 hM5 cells; 0% DMSO wells, 100% maximal acetylcholine response; activation, % at 3 µM; 0.19% of 360,000 active;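 active = activation above the run's mean over test compounds plus 3 SD, cut at about 23% in these data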;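 also: signal is peak over basal fluorescence ratio across the kinetic read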
CHRM4 PAM: human M4 muscarinic receptor positive allosteric modulators, primary screen, CHO-K1 cells, Fluo-8 calcium fluorescence | Muscarinic acetylcholine receptor M4 (Homo sapiens), P08173 | CHO-K1 hM4/Gqi5, ACh EC20; 0% = ACh EC20, 100% = maximal ACh | activation, % at 3 µM | 0.4% of 360,000 active;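 active = activation above its plate's cutoff, the mean activation of sample wells plus 3 SD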
CHRM5 PAM: human M5 muscarinic receptor positive allosteric modulators, primary screen, CHO-K1 cells, Fluo-8 calcium fluorescence. Muscarinic acetylcholine receptor M5 (Homo sapiens), P08912. CHO-K1 hM5, ACh EC20 PAM; 0% = ACh EC20, 100% = ACh EC100. activation, % at 3 µM. 0.3% of 360,000 active;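 active = activation above the run cutoff, the mean activation of all test compounds plus 3 SD, cut at about 18% in these data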
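System – CHO-K1 hM5 cells · Compound – 3 µM, single dose · Incubation – compound preincubation 140 s before EC20 acetylcholine addition · Technique – Fluo-8 calcium fluorescence · Measure – Max/basal fluorescence ratio as % of EC20–EC100 ACh window · Benchmarks – low control EC20 acetylcholine (0%), high control EC100 acetylcholine (100%) · Replication – singlicate, one well per test compound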
Starred values were filed as active, the others as inactive; ! = not active in a repeat.

SMILES	M5 antag	CHRM4 agonist	CHRM4 antagonist	CHRM5 agonist	CHRM4 PAM	CHRM5 PAM
CC(C)(C#CC(O)(c1ccccc1)c1ccccc1)N1CCCCC1	42*	1	47*	-19	-16	-30
COc1cc2c(cc1NC(=O)CN1CCN(S(=O)(=O)c3ccc(C)cc3)CC1)oc1ccccc12	9	1	-8	-1	22*	-1
Cc1cc(NC(=O)COC(=O)c2cccc(S(=O)(=O)N(C)C3CCCCC3)c2)no1	4	3	30*	-4	9	-5
CCN1CCc2c(sc(NC(=O)Nc3ccc(Cl)c(Cl)c3)c2C(N)=O)C1	58*	124*	51*	77*	-44	-19
Cn1cc(Cl)c(C(=O)Nc2nccs2)n1	6	0	4	-1	-1	1
CC1CCc2c(sc3ncnc(SCC(=O)c4ccccc4)c23)C1 (stereo not given)	0	0	-2	-4	14	7
Cc1cc(C)n2nc(SCCOc3ccccc3)nc2n1	5	2	-22	1	21*	3
Cc1ccc(C(=O)COC(=O)CNC(=O)c2ccccc2)s1	-1	1	-6	6	22*	7
OC(CNCC#Cc1ccccc1)c1ccccc1 (stereo not given)	5	1	-8	-1	0	0
Cc1nn(-c2ccccc2)c(C)c1C(=O)OCC(=O)N1c2ccccc2NC(=O)C1(C)C	22	17	33*	8	-15	-21
CC(NC(=O)C12CC3CC(CC(O)(C3)C1)C2)c1ccc(Cl)cc1Cl (stereo not given)	17	0	-16	-2	0	0
CC(=O)c1cc(C(=O)Nc2ccccc2C(=O)O)oc1C	-20	0	-2	-3	32*	0
Nc1ncnc(Nc2ccc(F)c(Cl)c2)n1	-2	1	0	0	12*	12
Cc1cccc(OCc2nnc(SCC(=O)N(C(C)C)C(C)C)n2Cc2ccco2)c1C	7	0	-3	-1	14	15
Cc1ccc(C)c(N2CCN(C(=O)c3cn(C)c4ccc(S(=O)(=O)N(C)C)cc4c3=O)CC2)c1	13	1	95*	-3	-15	-19
Cc1occc1-c1nnc(SCC(=O)Nc2nc(C(C)(C)C)cs2)o1	30*	22	19	6	-9	-23
CN(C)c1ccc(/C=C/c2nc3ccccc3c(=O)n2CCO)cc1	13	42*	9	22	-20	-16
CCc1c(-c2cccc(OC)c2)ncn1Cc1cccc(-c2ccccc2)c1	15	13	34*	-2	-14	-15
OC(C#CCN1CCCCC1)(c1ccccc1)c1ccccc1	100*	2	100*	-21	-18	-36
C=CCn1c(SCC(=O)Nc2cc(C)on2)nnc1-c1ccccc1F	-12	2	2	1	7	14
C/C(=N\OCc1ccc(C#N)cc1)c1ccccc1	3	0	-12	-7	6	-1
CSc1sc(C(=O)NCC2CC2)c2c1S(=O)(=O)N(C)c1ccccc1-2	9	7	-10	3	-9	-12
OCCN1CCN(CCCN2c3ccccc3Sc3ccc(C(F)(F)F)cc32)CC1	-3	6	-3	-1	-6	-4
CN(C)CCCNC(=O)N1c2ccccc2Sc2ccccc21	100*	1	97*	-24	-16	-34
COc1ccc2c(c1)C(CC(C)=O)N(c1ccc(-c3cccs3)cc1)C(c1ccsc1)=C2 (stereo not given)	4	0	18	-7	-12	-7
SMILES	M5 antag	CHRM4 agonist	CHRM4 antagonist	CHRM5 agonist	CHRM4 PAM	CHRM5 PAM
COc1ccc(C(C[N+](=O)[O-])c2c(C)[nH]c3ccccc23)cc1OC (stereo not given)	0	4	0	-2	5	19*
CNC(=O)C1CCC(=O)N1Cc1c[nH]c2ccccc12 (stereo not given)	-2	0	5	1	16	-2
Cc1cc(C)c2c(=O)n(CC(=O)Nc3ccc(Br)c(C)c3)sc2n1	6	2	7	1	4	2
COc1ccc(/C=C/C(=O)Nc2ccccc2C(=O)NCC(c2ccc(OC)cc2)N(C)C)cc1 (stereo not given)	12	12	4	-3	-10	-7
O=C(Nc1ccc2c(c1)OCCO2)C1c2ccccc2OCC(=O)N1Cc1ccco1 (stereo not given)	3	0	-4	3	10	-6
Cc1c(N=Cc2c(O)n(C3CCCCC3)c(=O)[nH]c2=O)c(=O)n(-c2ccccc2)n1C	0	0	-15	-1	2	20*
Nc1nc(F)cc(N2CCCCCC2)n1	7	1	2	1	-4	2
COc1ccc2cc1Oc1ccc(cc1)C[C@H]1c3cc(c(OC)cc3CCN1C)Oc1c(OC)c(OC)cc3c1[C@H](C2)N(C)CC3	3	6	78*	0	-17	-9
COc1ccc(S(=O)(=O)N2CCC3CC2c2c(-c4ccc(C(F)(F)F)cc4)cccc23)cc1 (stereo not given)	-2	0	1	3	-3	3
Cc1nn(CC(=O)N2CCOCC2)c(=O)c2nn(-c3ccccc3)c(C)c12	10	0	-8	-4	3	-4
O=C(NCc1ccccn1)c1ccc(-c2ccccc2)cc1	-26	2	-6	2	1	2
COc1ccc([C@H]2C[C@@H](O)[C@H](n3cc(COC(=O)c4ccccc4)nn3)CN2C(=O)C2CCCCC2)cc1	6	12	-10	1	-3	1
CN(C)CCOC(c1ccccc1)c1ccccc1	35*	1	32*!	-2	-18	-18
CN1CCN(CC(O)(c2ccc(Cl)cc2)c2ccc(Cl)cc2)CC1	36*	12	17	-8	-20	-15
COc1ccc(-n2nc(C(=O)NCC(=O)NCCCN3CCCCCC3)c3ccccc3c2=O)cc1Cl	0	1	32*	-12	-21	6
